# In ChEMBL document CHEMBL4257543, “Structural optimization and antibacterial evaluation of rhodomyrtosone B analogues against MRSA strains” (Medchemcomm, 2018):
# The source made the active and inactive calls.
# Key:
# [1] = test system: Paenibacillus polymyxa; assay: Antibacterial activity against Bacillus polymyxa ATCC 842 by micro dilution susceptibility test; type: functional
# How it was run: (§1)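 Microbroth dilution MIC in Mueller–Hinton broth following CLSI guidelines, with vancomycin as positive control; assays run at least in triplicate.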
# [2] = test system: Staphylococcus aureus; assay: Antibacterial activity against methicillin-resistant Staphylococcus aureus JCSC 4788 by micro dilution susceptibility test; type: functional
# How it was run: (§2)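 Microbroth dilution MIC in Mueller–Hinton broth following CLSI guidelines, vancomycin as positive control; resazurin added as visible growth indicator. Assays run at least in triplicate.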
# [3] = test system: Staphylococcus aureus; assay: Selectivity ratio of MIC for methicillin-resistant Staphylococcus aureus JCSC 3063 to MIC for methicillin-resistant Staphylococcus aureus JCSC 4788; type: functional
# [4] = test system: Staphylococcus aureus; assay: Induction of morphological changes in methicillin-resistant Staphylococcus aureus JCSC 4788 assessed as cytoplasmic membrane disruption at 4 times MIC measured after 3 hrs scanning electron microscopic analysis; type: functional, organism-based
# How it was run: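 Exponential-phase MRSA JCSC 4788 treated at 37 °C and washed. Cells prefixed overnight in 0.1 M phosphate pH 7.2 with 2% glutaraldehyde and 2.5% paraformaldehyde, then post-fixed in 1% OsO4 for 2 h. Samples ethanol-dehydrated, freeze-dried, gold-coated and imaged by SEM.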
# [5] = test system: Staphylococcus aureus; assay: Bactericidal activity against methicillin-resistant Staphylococcus aureus JCSC 4788 assessed as bacterial killing at 4 MIC measured within 0.5 hrs by time kill assay relative to control; type: functional
# How it was run: (§3)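 Time-kill per CLSI: overnight MRSA JCSC 4788 adjusted in 0.85% NaCl to 10^6–10^7 CFU mL−1 and exposed to 0.5×, 1×, 2× and 4× MIC at 35 °C, vancomycin as comparator. Viable plate counts at 0.5, 2, 4, 8 and 24 h; two independent experiments.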
# [6] = test system: Staphylococcus aureus; assay: Antibacterial activity against methicillin-resistant Staphylococcus aureus JCSC 4788 in Balb/c mouse skin infection model assessed as reduction in infection-induced morbidity by measuring increase in body weight at 40 ug administered as single dose via intradermal route measured daily for 11 days; type: functional, organism-based
# How it was run: (§4)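 Female BALB/c mice (18–20 g) injected intradermally in abdominal skin with 0.1 mL of MRSA JCSC 4788 (1×10^8 CFU) mixed with a single 40 μg dose in DMSO; DMSO-vehicle controls. Body weight and lesion size recorded daily for 11 days, ulcers imaged at 3 and 8 days; n = 6, mean ± SD.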
# [7] = test system: MCF7; assay: Cytotoxicity against human MCF7 cells by MTT assay; type: cell-based
# How it was run: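 MTT viability assay after 24 h exposure to compound at 1.5625–100 µg mL⁻¹; control cells received DMSO at 0.5% (highest test-well level); IC50 given as mean ± SD of at least triplicate runs.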
# [8] = test system: Staphylococcus aureus; assay: Bactericidal activity against methicillin-resistant Staphylococcus aureus JCSC 4788 assessed as reduction in colony forming units at 4 times MIC measured after 4 hrs by time kill assay relative to control; type: functional; parameters: scale not given: the % may be the effect or the level left; how it was run: as §3
# [9] = test system: Staphylococcus aureus; assay: Induction of membrane disruption in methicillin-resistant Staphylococcus aureus JCSC 4788 assessed as increase in fluorescence intensity at MIC measured after 3 hrs by SYTOX green dye based fluorescence assay; type: functional, organism-based
# How it was run: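 Exponential-phase MRSA JCSC 4788 washed and set to OD620 0.4 in 0.85% NaCl, exposed to serial compound concentrations for 3 h, then 3 μM SYTOX Green for 20 min. Fluorescence read at ex 504/em 523 nm with melittin as positive control and vancomycin as comparator; mean ± SD, n = 3.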
# [10] = test system: Staphylococcus aureus; assay: Antibacterial activity against methicillin-resistant Staphylococcus aureus JCSC 4469 by micro dilution susceptibility test; type: functional; how it was run: as §2
# [11] = test system: Staphylococcus aureus; assay: Antibacterial activity against methicillin-resistant Staphylococcus aureus NCTC 10442 by micro dilution susceptibility test; type: functional; how it was run: as §2
# [12] = Selectivity ratio of MIC for methicillin-resistant Staphylococcus aureus N315 to MIC for methicillin-resistant Staphylococcus aureus JCSC 4788; type: functional
# [13] = Selectivity ratio of MIC for vancomycin-resistant Enterococcus faecium to MIC for methicillin-resistant Staphylococcus aureus JCSC 4788; type: functional
# [14] = test system: Staphylococcus aureus; assay: Bactericidal activity against methicillin-resistant Staphylococcus aureus JCSC 4788 assessed as reduction in colony forming units at 2 times MIC measured after 2 hrs by time kill assay relative to control; type: functional; parameters: scale not given: the % may be the effect or the level left; how it was run: as §3
# [15] = test system: Staphylococcus aureus; assay: Antibacterial activity against methicillin-resistant Staphylococcus aureus JCSC 4788 in Balb/c mouse skin infection model assessed as reduction in infection-induced morbidity by measuring decrease in wound size at 40 ug administered as single dose via intradermal route measured daily for 11 days; type: functional, organism-based; how it was run: as §4
# [16] = test system: Staphylococcus aureus; assay: Antibacterial activity against methicillin-resistant Staphylococcus aureus JCSC 4788 at sub-MIC re-passaged at 24 hrs intervals for 20 times by micro dilution susceptibility test; type: functional, organism-based
# How it was run: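 Exponential-phase MRSA JCSC 4788 at 37 °C passaged into fresh MHB containing compound at a sub-inhibitory concentration and re-passaged at 24 h intervals up to at least 20 passages; MIC then redetermined by CLSI microbroth dilution in MHB. Resistance defined as a more than 4-fold increase over the initial MIC.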
# [17] = test system: Staphylococcus aureus; assay: Antibacterial activity against methicillin-resistant Staphylococcus aureus JCSC 2172 by micro dilution susceptibility test; type: functional; how it was run: as §2
# [18] = test system: Staphylococcus epidermidis; assay: Antibacterial activity against Staphylococcus epidermidis ATCC 12228 by micro dilution susceptibility test; type: functional; how it was run: as §1
# [19] = test system: Staphylococcus aureus; assay: Antibacterial activity against methicillin-resistant Staphylococcus aureus 85/2082 by micro dilution susceptibility test; type: functional; how it was run: as §2
# [20] = Selectivity ratio of IC50 for mouse RAW264.7 cells to MIC for methicillin-resistant Staphylococcus aureus JCSC 4788; type: toxicity
# How it was run: (§5)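 Ratio of 24 h MTT cytotoxicity IC50 (compound 1.5625–100 μg mL−1, 0.5% DMSO control) to MIC against MRSA JCSC 4788 from CLSI microbroth dilution in MHB; IC50 values expressed as mean ± SD.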
# [21] = test system: Candida albicans; assay: Antibacterial activity against Candida albicans ATCC 10231 by micro dilution susceptibility test; type: functional; how it was run: as §1
# [22] = Selectivity ratio of IC50 for human MCF7 cells to MIC for methicillin-resistant Staphylococcus aureus JCSC 4788; type: toxicity; how it was run: as §5
# [23] = test system: Staphylococcus aureus; assay: Antibacterial activity against methicillin-resistant Staphylococcus aureus N315 by micro dilution susceptibility test; type: functional; how it was run: as §2
# [24] = test system: Cutibacterium acnes; assay: Antibacterial activity against Propionicibacterium acnes ATCC 6919 by micro dilution susceptibility test; type: functional
# How it was run: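 Microbroth dilution MIC in Mueller–Hinton broth following CLSI guidelines; […]; resazurin added as visible growth indicator; vancomycin positive control; at least triplicate.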
# [25] = test system: Staphylococcus aureus; assay: Antibacterial activity against Staphylococcus aureus ATCC 6538 by micro dilution susceptibility test; type: functional; how it was run: as §2
# [26] = test system: Paenibacillus polymyxa; assay: Antibacterial activity against Bacillus polymyxa GIM 1.467 by micro dilution susceptibility test; type: functional; how it was run: as §1
# [27] = test system: Staphylococcus aureus; assay: Induction of cytoplasmic membrane hyperpolarization in methicillin-resistant Staphylococcus aureus JCSC 4788 at 4 to 8 times MIC measured up to 9 mins by Disc3(5) staining based fluorescence spectrophotometric method; type: functional, organism-based
# How it was run: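 Exponential-phase MRSA JCSC 4788 washed and set to OD620 0.1 in 5 mM HEPES pH 7. Cells loaded with 0.4 μM DiSC3(5) plus 100 mM KCl for 20 min at 37 °C with agitation. Compound added at 0.5–8× MIC and fluorescence followed at ex 660/em 670 nm; mean ± SD.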
structure (smiles),measurement,setting,value
CCCCCCCC(=O)c1c(O)cc(O)c2c1OC1=C(C(=O)C(C)(C)C(=O)C1(C)C)C2CC(C)C (configuration not stated),MIC,[1],> 32 µg/mL
same,MIC,[2],0.25 to 0.5 µg/mL
same,Selectivity ratio,[3],0.5 - 2
same,Activity,[4],Active
same,Activity,[5],>90%
same,Activity,[6],Active
same,IC50,[7],9.98 µg/mL
same,Activity,[8],99.9%
same,Activity,[9],Active
same,MIC,[10],0.25 µg/mL
same,MIC,[11],0.5 µg/mL
same,Selectivity ratio,[12],0.5 to 2
same,Selectivity ratio,[13],0.5 to 2
same,Activity,[14],99.9%
same,Activity,[15],Active
same,Activity,[16],Active
same,MIC,[17],0.25 µg/mL
same,MIC,[18],0.25 µg/mL
same,MIC,[19],0.25 µg/mL
same,Selectivity ratio,[20],22.4
same,MIC,[21],> 32 µg/mL
same,Selectivity ratio,[22],39.9
same,MIC,[23],0.25 µg/mL
same,MIC,[24],0.25 µg/mL
same,MIC,[25],0.25 µg/mL
same,MIC,[26],> 32 µg/mL
same,Activity,[27],Active
